In brackets after ≈: the same amount, converted by molar mass. Activity calls are given as the source filed them. The rule behind the calls is not given here.
Experiments:
[1] = Inhibition of NDM1 (unknown origin) overexpressed in Escherichia coli BL21 (DE3) using cefazolin as substrate incubated for 30 mins prior to testing by UV spectrophotometric analysis
In short: (§1)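 Each enzyme (CcrA or NDM-1) was assayed on cefazolin hydrolysis followed at 262 nm. Initial rates were measured in triplicate with or without inhibitor and averaged. IC50 is the concentration causing 50% loss of activity.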

[2] = Inhibition of Aeromonas veronii bv. sobria ImiS overexpressed in Escherichia coli BL21 (DE3) using imipenem as substrate incubated for 30 mins prior to testing by UV spectrophotometric analysis
In short: (§2)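 ImiS activity measured as imipenem hydrolysis monitored at 300 nm. Initial rates were taken with and without inhibitor, each in triplicate and averaged. IC50 is the inhibitor concentration giving a 50% drop in enzyme activity.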

[3] = biological target: Metallo-beta-lactamase type 2 (Bacteroides fragilis) (UniProt P25910); test: Inhibition of Bacteroides fragilis CcrA overexpressed in Escherichia coli BL21 (DE3) using cefazolin as substrate up to 5 uM incubated for 30 mins prior to testing by UV spectrophotometric analysis; in short: as §1
Sequence of Metallo-beta-lactamase type 2 (Bacteroides fragilis) (P25910 whole entry): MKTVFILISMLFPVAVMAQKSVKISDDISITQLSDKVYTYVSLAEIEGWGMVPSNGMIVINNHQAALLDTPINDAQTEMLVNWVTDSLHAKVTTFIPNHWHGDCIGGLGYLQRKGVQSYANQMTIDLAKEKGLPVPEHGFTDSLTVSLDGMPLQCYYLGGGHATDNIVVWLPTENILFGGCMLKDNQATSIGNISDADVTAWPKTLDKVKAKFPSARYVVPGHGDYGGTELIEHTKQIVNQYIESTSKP

Escherichia coli [4] = test: Antibacterial activity against Escherichia coli assessed as cefazolin MIC after 12 hrs by macrodilution broth method (reference value: 64 ug/ml); type: functional
Escherichia coli [5] = test: Antibacterial activity against Escherichia coli assessed as imipenem MIC after 12 hrs by macrodilution broth method (reference value: 0.5 ug/ml); type: functional
[6] = Inhibition of NDM1 (unknown origin) overexpressed in Escherichia coli BL21 (DE3) assessed as cefazolin MIC at 16 ug/ml after 12 hrs by macrodilution broth method
In short: (§3)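 MICs of antibiotic were measured with and without inhibitor at a final 16 μg/mL in E. coli BL21(DE3) carrying pMSZ02-CcrA, pET26b-NDM-1, pET26b-ImiS or pET26b-L1, plus plasmid-free BL21(DE3) as a control. Cefazolin was the antibiotic for the CcrA, NDM-1 and L1 strains; imipenem was used for the ImiS strain.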

[7] = biological target: Metallo-beta-lactamase type 2 (Bacteroides fragilis) (UniProt P25910); test: Inhibition of Bacteroides fragilis CcrA overexpressed in Escherichia coli BL21 (DE3) assessed as cefazolin MIC at 16 ug/ml after 12 hrs by macrodilution broth method; in short: as §3
[8] = tested on: Aeromonas veronii bv. sobria; test: Inhibition of Aeromonas veronii bv. sobria ImiS overexpressed in Escherichia coli BL21 (DE3) assessed as imipenem MIC at 16 ug/ml after 12 hrs by macrodilution broth method; in short: as §3
[9] = biological target: Beta-lactamase L1 (Stenotrophomonas maltophilia) (UniProt P52700); test: Inhibition of Stenotrophomonas maltophilia L1 overexpressed in Escherichia coli BL21 (DE3) assessed as cefazolin MIC at 16 ug/ml after 12 hrs by macrodilution broth method; in short: as §3
Sequence of Beta-lactamase L1 (Stenotrophomonas maltophilia) (P52700 34-290 limits assumed): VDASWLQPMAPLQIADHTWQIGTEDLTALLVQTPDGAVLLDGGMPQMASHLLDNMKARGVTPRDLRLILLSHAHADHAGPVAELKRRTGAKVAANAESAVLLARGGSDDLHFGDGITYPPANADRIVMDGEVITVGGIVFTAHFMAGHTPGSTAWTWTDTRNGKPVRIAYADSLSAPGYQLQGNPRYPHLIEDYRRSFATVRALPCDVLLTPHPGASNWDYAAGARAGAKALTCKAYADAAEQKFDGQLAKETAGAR

[10] = biological target: Beta-lactamase L1 (Stenotrophomonas maltophilia) (UniProt P52700); test: Inhibition of Stenotrophomonas maltophilia L1 overexpressed in Escherichia coli BL21 (DE3) assessed as reduction of cefazolin MIC at 16 ug/ml after 12 hrs by macrodilution broth method relative to cefazolin-treated control; in short: as §3
Beta-lactamase L1 [11] = biological target: T1, Beta-lactamase L1 (Stenotrophomonas maltophilia, UniProt P52700); test: Inhibition of Stenotrophomonas maltophilia L1 overexpressed in Escherichia coli BL21 (DE3) using cefazolin as substrate incubated for 30 mins prior to testing by UV spectrophotometric analysis
T1 sequence (P52700 whole entry): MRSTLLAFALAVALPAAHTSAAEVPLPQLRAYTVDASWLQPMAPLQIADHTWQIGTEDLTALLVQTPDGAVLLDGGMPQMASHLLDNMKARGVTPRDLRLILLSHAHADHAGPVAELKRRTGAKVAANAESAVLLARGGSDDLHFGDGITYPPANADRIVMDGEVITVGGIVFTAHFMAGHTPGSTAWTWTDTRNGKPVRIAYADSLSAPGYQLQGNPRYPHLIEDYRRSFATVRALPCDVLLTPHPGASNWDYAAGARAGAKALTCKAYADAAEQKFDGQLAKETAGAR

Beta-lactamase L1 [12] = biological target: T1, Beta-lactamase L1; test: Mixed-type inhibition of Stenotrophomonas maltophilia L1 overexpressed in Escherichia coli BL21 (DE3) using cefazolin as substrate incubated for 30 mins prior to testing by Lineweaver-Burk plot analysis
[13] = biological target: Metallo-beta-lactamase type 2 (Bacteroides fragilis, UniProt P25910); test: Inhibition of Bacteroides fragilis CcrA overexpressed in Escherichia coli BL21 (DE3) using cefazolin as substrate incubated for 30 mins prior to testing by UV spectrophotometric analysis; in short: as §1
Sequence of Metallo-beta-lactamase type 2 (P25910 whole entry): as the sequence (P25910 whole entry) above

[14] = tested on: Aeromonas veronii bv. sobria; test: Inhibition of Aeromonas veronii bv. sobria ImiS overexpressed in Escherichia coli BL21 (DE3) using imipenem as substrate up to 5 uM incubated for 30 mins prior to testing by UV spectrophotometric analysis; in short: as §2
Escherichia coli [15] = test: Antibacterial activity against Escherichia coli after 12 hrs by macrodilution broth method; type: functional

| SMILES | IC50 [1] [nM] | IC50 [2] [nM] | inhibition [3] | MIC (Escherichia coli [4]) [µg/mL] | MIC (Escherichia coli [5]) [µg/mL] | MIC [6] [µg/mL] | MIC [7] [µg/mL] | MIC [8] [µg/mL] | MIC [9] [µg/mL] | fold change (FC) [10] | IC50 (Beta-lactamase L1 [11]) [nM] | Ki (Beta-lactamase L1 [12]) [nM] | IC50 [13] [nM] | inhibition [14] | MIC (Escherichia coli [15]) [µg/mL] |
| --- | --- | --- | --- | --- | --- | --- | --- | --- | --- | --- | --- | --- | --- | --- | --- |
| O=C(O)CSC(=O)[C@H](Cc1ccccc1)NC(=O)Cc1cccs1 | 36300 | 65400 | inactive | 64 | 0.5 | 8 | 4 | 1 | 4 | 2 | 2900 | 950 |  |  |  |
| CSCC[C@H](NC(=O)Cc1cccs1)C(=O)SCC(=O)O |  | 13300 |  | > 64 | 0.5 | 8 | 4 | 1 | 2 | 4 | 18 | 110 | 123000 |  |  |
| O=C(O)CSC(=O)[C@H](CO)NC(=O)Cc1cccs1 |  | 60100 | inactive | 64 | 0.5 | 8 | 4 | 1 | 4 | 2 | 1490 | 170 |  |  |  |
| O=C(O)CSC(=O)[C@H](CCCCNC(=O)Cc1cccs1)NC(=O)Cc1cccs1 |  |  | inactive | 64 | 0.5 | 4 | 4 | 2 | 4 | 2 | 1080 | 190 |  | inactive |  |
| O=C(O)CSC(=O)[C@H](Cc1c[nH]c2ccccc12)NC(=O)Cc1cccs1 |  |  | inactive | 64 | 0.5 | 8 | 4 | 2 | 2 | 4 | 290 | 170 |  | inactive |  |
| C[C@@H](O)[C@H]1C(=O)N2C(C(=O)O)=C(SCCNC=N)C[C@H]12 [IMIPENEM ANHYDROUS] |  |  |  |  |  |  |  |  |  |  |  |  |  |  | 0.5 (≈ 1.67 µM) |
| CC(C)C[C@H](NC(=O)Cc1cccs1)C(=O)SCC(=O)O | 28500 | 3600 | inactive | 64 | 0.5 | 4 | 4 | 1 | 2 | 4 | 69 | 210 |  |  |  |
| O=C(O)CSC(=O)[C@@H]1CCCN1C(=O)Cc1cccs1 |  |  | inactive | 64 | 0.5 | 8 | 4 | 2 | 2 | 4 | 450 | 870 |  | inactive |  |
| CC(C)[C@H](NC(=O)Cc1cccs1)C(=O)SCC(=O)O | 12400 | 18900 |  | > 64 | 0.5 | 4 | 4 | 1 | 4 | 2 | 450 | 280 | 38500 |  |  |
| Cc1nnc(SCC2=C(C(=O)O)N3C(=O)[C@@H](NC(=O)Cn4cnnn4)[C@H]3SC2)s1 [CEFAZOLIN] |  |  |  |  |  |  |  |  |  |  |  |  |  |  | 64 (≈ 141 µM) |
| C[C@H](NC(=O)Cc1cccs1)C(=O)SCC(=O)O | 95700 | 46300 | inactive | > 64 | 0.5 | 4 | 4 | 1 | 2 | 4 | 910 | 410 |  |  |  |
| O=C(O)CSC(=O)CNC(=O)Cc1cccs1 | 28700 | 61500 | inactive | 64 | 0.5 | 4 | 4 | 1 | 4 | 2 | 840 | 280 |  |  |  |

— ChEMBL document CHEMBL3585285, “Amino Acid Thioester Derivatives: A Highly Promising Scaffold for the Development of Metallo-β-lactamase L1 Inhibitors” (ACS Med Chem Lett, 2015)
